RBBP9 inh: inhibitors of human serine hydrolase RBBP9; AID 1515; 0.2% of 220,000 active; recombinant RBBP9, FP-Rh probe fluorescence polarization; inhibition, % at 7.94 µM; O75884;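 active = inhibition above the campaign mean of all tested compounds plus 3 SD, cut at about 14% in these data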
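System: RBBP9 protein / Quantity: 2.5 µM RBBP9 dispensing solution, before mixing / Also added: Serine-hydrolase probe FP-Rh, 375 nM pre-mixing / Dosing: 7.94 µM single dose, 0.794% DMSO / Timing: enzyme-compound preincubation 30 min, then probe labeling 45 min, 25 °C / Signal: FP readout at 525/598 nm / Controls: DMSO-treated enzyme wells and wells lacking RBBP9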
TCR CD3 inh: human TCR-CD3 binding inhibition; TAMRA-labeled TCR probe fluorescence, biochemical; 0.37% of 360,000 active; inhibition, % at 9.4 µM; in the data active = inhibition above about 19%;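 also: recombinant mutant TCR 2C K166C tagged with TAMRA read by polarization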
eIF4H inh: inhibitors of RNA binding by human eIF4H. eIF4H fluorescence polarization binding assay. inhibition, % at 35 µM. 0.94% of 290,000 active;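 also: calls also rest on retests at 20 µM and on dose response follow-up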
PABP polyA inh: PABP-poly(A) binding inhibition | PABP-poly(A) RNA binding, fluorescence polarization | calls only at 35 µM | 1% of 290,000 active | AID 2014;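 also: calls also rest on retests at 20 µM and on dose response follow-up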
Target sequence (P11940 whole entry, looked up): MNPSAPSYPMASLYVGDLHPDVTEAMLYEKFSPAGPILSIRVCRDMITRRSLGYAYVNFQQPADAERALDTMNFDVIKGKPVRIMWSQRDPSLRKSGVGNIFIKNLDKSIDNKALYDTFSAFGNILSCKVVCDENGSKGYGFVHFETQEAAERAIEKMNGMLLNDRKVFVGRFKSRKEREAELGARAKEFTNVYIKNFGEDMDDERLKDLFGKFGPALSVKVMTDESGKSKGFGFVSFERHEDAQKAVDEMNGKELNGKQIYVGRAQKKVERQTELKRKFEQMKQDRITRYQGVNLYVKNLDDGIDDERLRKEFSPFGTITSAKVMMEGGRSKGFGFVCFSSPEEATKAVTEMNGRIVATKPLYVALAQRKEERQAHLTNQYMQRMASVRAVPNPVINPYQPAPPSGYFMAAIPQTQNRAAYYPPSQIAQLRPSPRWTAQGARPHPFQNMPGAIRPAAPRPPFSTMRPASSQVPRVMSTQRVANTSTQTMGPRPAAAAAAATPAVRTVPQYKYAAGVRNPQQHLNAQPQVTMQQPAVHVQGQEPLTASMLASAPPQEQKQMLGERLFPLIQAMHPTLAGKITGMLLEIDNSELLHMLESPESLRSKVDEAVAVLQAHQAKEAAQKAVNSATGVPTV
PABP1 MLLE inh: blocks PAM2 peptide binding to the PABP1 MLLE domain. GST-MLLE / FITC-PAM2 fluorescence polarization. inhibition, % at 20 µM. 0.36% of 360,000 active. AID 588489; in the data active = inhibition above about 35%, passing the limit was not always enough
BSA TAMRA ctr: counter-screen for TCR-CD3 interaction inhibitors: BSA probe; TAMRA-labeled BSA probe fluorescence counterscreen; 10% of 1,200 active; shares compounds with TCR CD3 inh; inhibition, % at 9.4 µM; in the data active = inhibition above about 23%
TCR-CD3 inh conf: TCR-CD3 interaction inhibition, confirmation | shares compounds with TCR CD3 inh | TAMRA-labeled TCR probe fluorescence binding assay | inhibition, % at 9.4 µM | 48% of 1,200 active | AID 652036; in the data active = inhibition above about 19%
A number is an active result; ! = not active in a repeat. In the library only some 1.6% were active in any assay of this set; here they are far more common. Unless noted, no rule for the calls is given here.

Screening O=C(O)c1cccc2cccc(-c3c4ccc(=O)c(O)c-4oc4c(O)c(O)ccc34)c12 returned TCR CD3 inh 66, PABP1 MLLE inh inactive, BSA TAMRA ctr inactive and TCR-CD3 inh conf 68.
For COc1cc([C@@H]2C[C@H]3CN(c4ccccc4)C(=O)[C@]34CCCN24)cc(OC)c1OC the results were RBBP9 inh inactive, TCR CD3 inh inactive, eIF4H inh inactive, PABP polyA inh inactive and PABP1 MLLE inh inactive.
Screening CC(=O)Nc1ccc(NC(=O)Nc2cccc(Cl)c2)cc1 returned TCR CD3 inh inactive, eIF4H inh inactive, PABP polyA inh inactive and PABP1 MLLE inh inactive.
O=C1/C(=C/c2ccco2)SC(=S)N1c1cccnc1 was read as RBBP9 inh inactive, TCR CD3 inh 28, eIF4H inh 92, PABP polyA inh active, PABP1 MLLE inh inactive, BSA TAMRA ctr inactive and TCR-CD3 inh conf 23.
For COc1ccc(N/N=C(\C#N)C(N)=O)cc1 the results were RBBP9 inh inactive, TCR CD3 inh inactive, eIF4H inh inactive, PABP polyA inh inactive and PABP1 MLLE inh inactive.
Cc1cc(/C=C(/C#N)C(=O)Nc2ccccc2)c(C)n1-c1cccnc1 was read as RBBP9 inh inactive, TCR CD3 inh inactive, eIF4H inh inactive, PABP polyA inh inactive and PABP1 MLLE inh inactive.
Screening Cc1ccc(NC(=O)NNC(=O)c2cc3ccccc3cc2O)cc1C returned TCR CD3 inh 21, eIF4H inh inactive, PABP polyA inh inactive, PABP1 MLLE inh inactive, BSA TAMRA ctr inactive and TCR-CD3 inh conf inactive.
Screening COC(=O)[C@]12C[C@H](CC(=O)NCC3CCCCC3)C(=O)N(Cc3ccc4c(c3)OCO4)C1=C[C@H](COCc1ccccc1)O[C@@H]2C returned TCR CD3 inh inactive.
Screening S=C(NC1CCCCC1)NN1CCCCCC1 returned TCR CD3 inh inactive and PABP1 MLLE inh inactive.
For O=C(CN1C(=O)/C(=C/c2ccco2)SC1=S)NC1CCS(=O)(=O)C1 (stereo not given) the results were TCR CD3 inh 22, eIF4H inh 74, PABP polyA inh active, PABP1 MLLE inh inactive, BSA TAMRA ctr inactive and TCR-CD3 inh conf inactive.
Screening COc1ccc2c3c(cccc13)C(=O)CC2 returned TCR CD3 inh 56.9, eIF4H inh inconclusive, PABP polyA inh inconclusive, PABP1 MLLE inh inactive, BSA TAMRA ctr inactive and TCR-CD3 inh conf inactive.
COc1ccc(CNC(=O)[C@@H](Cc2ccccc2)NC(=O)[C@H]2O[C@@H](n3cnc4c(=O)[nH]c(N)nc43)[C@H](O)[C@@H]2O)cc1 was read as TCR CD3 inh inactive.
CCCN1CCCCC(NC(=O)c2cccs2)C1=O (stereo not given) was read as TCR CD3 inh inactive.
`CC(=O)Oc1ccc2occ(/C=N/c3cc(=O)[nH]c(=S)[nH]3)c(=O)c2c1` gave RBBP9 inh inactive, TCR CD3 inh 19, eIF4H inh inactive, PABP polyA inh inactive, PABP1 MLLE inh inactive, BSA TAMRA ctr inactive and TCR-CD3 inh conf inactive.
For Oc1c(Br)cc(Br)cc1/C=N/NC(=S)N[C@H]1CC2C=CC1C2 (stereo not given in full) the results were RBBP9 inh inactive, TCR CD3 inh 31.9, eIF4H inh inactive, PABP polyA inh inactive, PABP1 MLLE inh inactive, BSA TAMRA ctr inactive and TCR-CD3 inh conf 38.2.
For CC(C)c1ccc(N2C(=O)/C(=C/N(C)C)SC2=S)cc1 the results were RBBP9 inh inactive, TCR CD3 inh 66.7, eIF4H inh inactive, PABP polyA inh inactive, PABP1 MLLE inh inactive, BSA TAMRA ctr 149.6 and TCR-CD3 inh conf 131.8.
`O=C(/C=C(\Nc1cccc(Cl)c1F)c1ccccc1)c1ccccc1` gave TCR CD3 inh inactive.
`OC[C@@H](O)C(O)[C@@H](O)CO` (stereo not given in full) gave TCR CD3 inh 47, PABP1 MLLE inh inactive, BSA TAMRA ctr inactive and TCR-CD3 inh conf inactive.
`Oc1ccc(/C=C/c2nc(-c3ccccc3O)n(-c3ccccc3)n2)cc1` gave RBBP9 inh inactive, TCR CD3 inh 46, eIF4H inh inactive, PABP polyA inh inactive, PABP1 MLLE inh inactive, BSA TAMRA ctr inactive and TCR-CD3 inh conf inactive.
Screening COc1ccc(N2C(=O)CC(C#N)=C2N)cc1 returned RBBP9 inh inactive, TCR CD3 inh inactive, eIF4H inh inactive, PABP polyA inh inactive and PABP1 MLLE inh inactive.
For CC(C)(C)c1ccc(C(=O)OC/C(O)=C(\C#N)c2nc3ccccc3s2)cc1 the results were RBBP9 inh inactive, TCR CD3 inh inactive, eIF4H inh inactive, PABP polyA inh inactive and PABP1 MLLE inh inactive.

Compound activity: PubChem, several laboratories
